A word on the IC50: it is the concentration that gives 50% inhibition. Lower therefore signals inhibition by little substance. As a reminder, the Emax is the size of the effect at its maximum, as opposed to the concentration needed. As a reminder, the EC50 is the midpoint of the concentration-response curve.

Each structure is given as a SMILES string. A value given as a limit tells only on which side of the number the result lay.

Assay [1] has as its target T1, Nitric oxide synthase 1 (Rattus norvegicus, UniProt P29476). Put plainly: Inhibitory activity against isomeric form of Neuronal nitric oxide synthase measured by citrulline assay. Summed up: (§1)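 Rat brain cytosol as nNOS source. Incubated 20 min at ambient temperature with 10 μM purified L-[2,3-3H]arginine, 1 mM NADPH, 2 mM CaCl2 and varying inhibitor. Stopped with EGTA/EDTA/HEPES buffer, pH 5.5. [3H]citrulline separated on Dowex 50WX-8 (Na+) and counted by liquid scintillation. IC50 reported.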

The target of assay [2] is T2, Nitric oxide synthase 3 (Bos taurus, UniProt P29473).
T2 sequence (P29473 whole entry): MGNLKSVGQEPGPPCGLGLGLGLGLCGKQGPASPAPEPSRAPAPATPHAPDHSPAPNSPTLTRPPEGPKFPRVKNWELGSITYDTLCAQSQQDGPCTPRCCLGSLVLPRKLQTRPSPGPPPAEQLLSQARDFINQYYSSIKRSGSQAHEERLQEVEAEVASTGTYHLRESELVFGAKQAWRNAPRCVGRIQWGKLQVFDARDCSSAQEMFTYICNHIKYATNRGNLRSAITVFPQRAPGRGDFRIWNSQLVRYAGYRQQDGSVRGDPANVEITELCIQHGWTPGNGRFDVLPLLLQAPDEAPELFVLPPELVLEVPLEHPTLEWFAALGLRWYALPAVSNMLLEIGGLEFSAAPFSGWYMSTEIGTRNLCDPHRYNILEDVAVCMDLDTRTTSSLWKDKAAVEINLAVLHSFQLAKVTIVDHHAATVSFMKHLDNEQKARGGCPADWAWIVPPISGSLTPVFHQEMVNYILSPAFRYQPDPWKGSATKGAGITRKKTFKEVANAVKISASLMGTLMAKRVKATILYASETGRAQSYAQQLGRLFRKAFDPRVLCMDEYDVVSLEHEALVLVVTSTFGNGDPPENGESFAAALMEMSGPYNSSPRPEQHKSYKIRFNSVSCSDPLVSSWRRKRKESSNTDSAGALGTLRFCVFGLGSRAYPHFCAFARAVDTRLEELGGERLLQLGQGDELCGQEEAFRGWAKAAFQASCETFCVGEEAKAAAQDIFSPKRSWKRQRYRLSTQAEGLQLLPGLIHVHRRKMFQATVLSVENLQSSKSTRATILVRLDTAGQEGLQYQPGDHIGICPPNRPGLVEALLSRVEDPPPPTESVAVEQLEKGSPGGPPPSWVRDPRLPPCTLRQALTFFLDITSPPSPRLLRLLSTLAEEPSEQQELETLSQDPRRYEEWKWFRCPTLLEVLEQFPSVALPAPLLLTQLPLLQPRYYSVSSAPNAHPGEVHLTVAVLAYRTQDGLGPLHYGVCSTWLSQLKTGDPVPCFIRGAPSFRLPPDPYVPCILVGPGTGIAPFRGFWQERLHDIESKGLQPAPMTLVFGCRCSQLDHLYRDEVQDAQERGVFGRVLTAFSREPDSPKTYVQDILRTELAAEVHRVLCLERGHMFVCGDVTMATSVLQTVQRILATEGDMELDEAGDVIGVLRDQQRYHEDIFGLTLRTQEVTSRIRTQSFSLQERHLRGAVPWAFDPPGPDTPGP
Put plainly: Inhibitory activity of conversion of radiolabeled arginine to citrulline by isomeric form of nitric oxide synthase Endothelial nitric oxide synthase from cultured bovine aortic endothelial cells. Format: cell-based, Endothelial cell. A digest of the protocol: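 eNOS taken from the CHAPS-solubilized particulate fraction of cultured bovine aortic endothelial cells. Incubated 20 min at ambient temperature with 10 μM L-[2,3-3H]arginine, 1 mM NADPH, 2 mM CaCl2 and graded inhibitor. Stopped at pH 5.5 with EGTA/EDTA; [3H]citrulline isolated on cation-exchange column and counted by scintillation. IC50.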

Assay [3] has as its target T3, Nitric oxide synthase, inducible (Mus musculus, UniProt P29477).
T3 sequence (P29477 whole entry): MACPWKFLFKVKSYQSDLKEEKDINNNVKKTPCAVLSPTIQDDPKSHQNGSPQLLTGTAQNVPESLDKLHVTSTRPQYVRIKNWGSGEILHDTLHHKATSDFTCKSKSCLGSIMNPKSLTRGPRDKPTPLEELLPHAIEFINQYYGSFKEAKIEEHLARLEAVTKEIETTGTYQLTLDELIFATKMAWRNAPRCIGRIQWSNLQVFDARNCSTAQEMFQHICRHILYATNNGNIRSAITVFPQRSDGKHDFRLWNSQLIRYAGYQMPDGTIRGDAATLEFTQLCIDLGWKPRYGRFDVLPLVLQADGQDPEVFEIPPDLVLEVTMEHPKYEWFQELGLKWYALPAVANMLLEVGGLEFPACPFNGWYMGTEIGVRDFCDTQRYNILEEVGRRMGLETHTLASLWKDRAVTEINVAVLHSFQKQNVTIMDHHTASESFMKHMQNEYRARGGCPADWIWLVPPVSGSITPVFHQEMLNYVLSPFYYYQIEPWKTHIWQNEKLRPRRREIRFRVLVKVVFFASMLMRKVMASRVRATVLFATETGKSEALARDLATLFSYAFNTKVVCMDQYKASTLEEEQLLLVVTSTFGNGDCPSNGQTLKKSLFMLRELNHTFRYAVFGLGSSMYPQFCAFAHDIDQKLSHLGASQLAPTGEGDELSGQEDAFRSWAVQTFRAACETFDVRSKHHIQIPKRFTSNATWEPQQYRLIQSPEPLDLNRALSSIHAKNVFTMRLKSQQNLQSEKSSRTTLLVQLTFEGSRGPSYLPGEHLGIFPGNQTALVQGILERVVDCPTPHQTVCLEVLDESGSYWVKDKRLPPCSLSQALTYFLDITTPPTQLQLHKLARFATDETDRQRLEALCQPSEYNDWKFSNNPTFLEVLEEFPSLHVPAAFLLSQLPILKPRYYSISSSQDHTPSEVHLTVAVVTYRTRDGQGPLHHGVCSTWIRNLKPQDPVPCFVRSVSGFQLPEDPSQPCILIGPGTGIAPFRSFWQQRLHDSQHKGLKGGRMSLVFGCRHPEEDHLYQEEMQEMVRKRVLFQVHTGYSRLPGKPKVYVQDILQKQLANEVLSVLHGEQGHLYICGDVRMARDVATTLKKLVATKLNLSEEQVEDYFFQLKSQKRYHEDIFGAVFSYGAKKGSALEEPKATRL
Put plainly: Inhibition of radiolabeled arginine conversion to citrulline by isomeric form of Inducible nitric oxide synthase from mouse RAW 264.7 cells. Format: cell-based. A digest of the protocol: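 Incubated 20 min at ambient temperature with 10 μM [3H]arginine, 1 mM NADPH, no Ca2+, and varying inhibitor. Stopped with EGTA/EDTA buffer, pH 5.5; [3H]citrulline separated on Dowex cation exchanger and counted by scintillation. IC50.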

Assay [4] has as its target T1, Nitric oxide synthase 1. Put plainly: Inhibition of arginine to citrulline conversion by Neuronal nitric oxide synthase from rat brain. Summed up:
as §1

The species named for assay [5] is Rattus norvegicus. The assay can be described thus: Inhibitory activity against N-methyl-D-aspartate (NMDA)-induced cyclic GMP accumulation in rat cerebellar slices. Format: functional. A digest of the protocol: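 Cerebellar slices (0.3 mm, coronal and sagittal) from 8–10-day-old rats, preincubated 105 min in Krebs buffer under 95% O2/5% CO2 at 37 °C, then equilibrated 15 min. Test compound added, followed by 500 μM NMDA for 3 min. Stopped with 50 mM sodium acetate and flash-frozen in liquid nitrogen; cGMP measured by radioimmunoassay after sonication.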

The species named for assay [6] is Rattus norvegicus. Put plainly: Percent reversal of ACh-induced relaxation at 100 uM in rat thoracic aorta. Format: functional.
The species named for assay [7] is Rattus norvegicus. The assay can be described thus: Effective concentration for reversal of ACh-induced relaxation in rat thoracic aorta. Format: functional. A digest of the protocol: (§2)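 Male Sprague-Dawley rat (350–375 g) thoracic aortic rings, endothelium spared, held at 1.25 g resting tension in Krebs buffer (pH 7.4) with 5 μM indomethacin, 37 °C, 5% CO2 in O2. After 1 h equilibration: 1 μM phenylephrine precontraction, then 1 μM ACh relaxation to plateau. Cumulative inhibitor additions, each to plateau, give a concentration-response curve for reversal of the relaxation.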

The species entered for assay [8] is Rattus norvegicus. The assay can be described thus: Reversal of ACh-induced relaxation in rat thoracic aorta. Format: functional. Summed up:
as §2

The species named for assay [9] is Rattus norvegicus. Put plainly: E max (%) calculated for reversal of ACh-induced relaxation in rat thoracic aorta. Format: functional. Summed up: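 Male Sprague-Dawley rat (350–375 g) thoracic aortic rings, endothelium preserved, held at 1.25 g resting tension at 37 °C in Krebs buffer (pH 7.4) containing 5 μM indomethacin, gassed with 5% CO2 in O2. After 1 h equilibration, rings were precontracted with 1 μM phenylephrine and relaxed with 1 μM ACh. Inhibitor was then added cumulatively, plateau between additions, to build a reversal concentration-response curve.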

T1 sequence (P29476 whole entry): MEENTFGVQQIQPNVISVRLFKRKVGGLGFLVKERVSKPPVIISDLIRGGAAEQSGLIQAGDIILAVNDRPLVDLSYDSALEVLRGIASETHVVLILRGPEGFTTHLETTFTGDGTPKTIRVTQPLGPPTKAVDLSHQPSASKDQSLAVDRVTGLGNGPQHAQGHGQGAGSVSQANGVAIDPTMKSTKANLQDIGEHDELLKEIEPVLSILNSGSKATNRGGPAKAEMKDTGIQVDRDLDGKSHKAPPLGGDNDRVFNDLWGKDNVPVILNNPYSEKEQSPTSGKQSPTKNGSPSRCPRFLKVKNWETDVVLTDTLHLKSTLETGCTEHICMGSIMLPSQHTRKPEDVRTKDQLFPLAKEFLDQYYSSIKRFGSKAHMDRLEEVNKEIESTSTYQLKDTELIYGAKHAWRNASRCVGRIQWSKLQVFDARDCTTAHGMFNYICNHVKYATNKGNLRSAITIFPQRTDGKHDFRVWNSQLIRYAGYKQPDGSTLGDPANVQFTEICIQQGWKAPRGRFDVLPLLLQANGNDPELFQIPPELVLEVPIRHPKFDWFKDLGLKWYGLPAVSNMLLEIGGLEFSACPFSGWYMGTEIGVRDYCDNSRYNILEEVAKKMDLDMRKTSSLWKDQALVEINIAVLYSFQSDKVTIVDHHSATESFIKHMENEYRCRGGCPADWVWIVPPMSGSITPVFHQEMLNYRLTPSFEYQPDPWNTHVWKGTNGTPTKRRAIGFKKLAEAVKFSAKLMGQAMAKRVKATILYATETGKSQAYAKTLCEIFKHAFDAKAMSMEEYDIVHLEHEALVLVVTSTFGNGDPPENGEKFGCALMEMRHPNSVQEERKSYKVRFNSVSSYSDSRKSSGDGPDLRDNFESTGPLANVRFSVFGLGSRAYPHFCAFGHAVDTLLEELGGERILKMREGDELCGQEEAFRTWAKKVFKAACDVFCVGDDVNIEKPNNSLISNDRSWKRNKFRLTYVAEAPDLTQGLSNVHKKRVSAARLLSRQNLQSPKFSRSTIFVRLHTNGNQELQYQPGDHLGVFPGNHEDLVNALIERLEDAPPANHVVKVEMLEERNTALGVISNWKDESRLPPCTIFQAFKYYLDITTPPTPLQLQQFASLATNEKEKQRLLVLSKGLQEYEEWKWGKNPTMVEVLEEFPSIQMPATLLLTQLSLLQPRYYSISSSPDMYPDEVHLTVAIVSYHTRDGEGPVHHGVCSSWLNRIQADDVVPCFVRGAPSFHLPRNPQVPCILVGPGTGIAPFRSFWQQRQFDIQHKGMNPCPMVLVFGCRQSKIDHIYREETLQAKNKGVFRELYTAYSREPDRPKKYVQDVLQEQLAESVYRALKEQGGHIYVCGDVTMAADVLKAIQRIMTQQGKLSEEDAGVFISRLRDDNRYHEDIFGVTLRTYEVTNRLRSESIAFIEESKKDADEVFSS

Compound `Cc1ccc([N+](=O)[O-])c(N)c1` registered an IC50 in assay [1] of 70 µM.
Consider `N[C@@H](CCCNc1ccc(F)cc1[N+](=O)[O-])C(=O)O`, for which the IC50 in [2], in [3] and in assay [1] was more than 100 µM throughout.
For `N[C@@H](CCCNc1c([N+](=O)[O-])cccc1[N+](=O)[O-])C(=O)O`, the 50% inhibitory concentration (IC50) in assay [2] worked out at 60 µM; in assay [1], 30 µM.
`Cc1ccc([N+](=O)[O-])c(NCC[C@H](N)C(=O)O)c1`: the 50% inhibitory concentration (IC50) in [3] and in assay [4] was more than 100 µM each time.
For `Cc1ccc(NCCC[C@H](N)C(=O)O)c([N+](=O)[O-])c1`, the IC50 in [3] and in assay [1] was more than 100 µM throughout.
Consider `N[C@@H](CCCNc1ccccc1[N+](=O)[O-])C(=O)O`, for which the IC50 is 100 µM in assay [2], more than 100 µM in assay [3] and 100 µM in assay [1].
Turning to `Cc1ccc([N+](=O)[O-])c(NCCC[C@H](N)C(=O)O)c1`, the IC50 in [2] came to 5 µM; in assay [3], 11 µM; in [4], 2.5 µM; in [5] it was 33 µM. Further, the Emax at 100 µM in assay [6] is 41%.
In the case of `Cc1ccc([N+](=O)[O-])c(SCCC[C@H](N)C(=O)O)c1`, the IC50 came out at 9 µM in assay [2], 4 µM in [3], 5 µM in assay [4] and 37 µM in assay [5].
In the case of `N[C@@H](CCCNc1ccc(C(=O)O)cc1[N+](=O)[O-])C(=O)O`, the IC50 in assay [3] and in [1] was more than 100 µM each time.
Regarding `Cc1cccc(NCCC[C@H](N)C(=O)O)c1`, the concentration for half-maximal inhibition (IC50) in assay [3] and in [4] was more than 100 µM each time.
For `Cc1ccc([N+](=O)[O-])c(OCCC[C@H](N)C(=O)O)c1`, the IC50 in assay [2] is 10 µM; in [3], 80 µM; in assay [4], 4 µM.
On to `Cc1ccc([N+](=O)[O-])c(NCCC[C@H](N)CO)c1`, for which the IC50 in assay [2] amounted to 40 µM; in [3], 5 µM; in assay [4] it was 3 µM. Further, the EC50 in assay [7] came to 17 µM. Also, the Emax in [8] was 106%.
Take `Cc1ccc([N+](=O)[O-])c(NCCCCN)c1`: the IC50 came out at 20 µM in assay [2], 9 µM in [3] and 2.5 µM in assay [4].
`N[C@@H](CCCNc1ccc([N+](=O)[O-])cc1[N+](=O)[O-])C(=O)O`: it took 100 µM to reach half-maximal inhibition in assay [1] (IC50).
For `N[C@@H](CCCNc1ccc(C(F)(F)F)cc1[N+](=O)[O-])C(=O)O`, the IC50 in assay [3] and in [1] was more than 100 µM throughout.
For `Cc1cccc(SCCC[C@H](N)C(=O)O)c1`, the IC50 in [3] and in assay [4] was more than 100 µM in each case.
Consider `N[C@@H](CCCNc1cc(O)ccc1[N+](=O)[O-])C(=O)O`, for which the IC50 in [3] and in assay [4] was more than 100 µM each time.
`N=C(NCCC[C@H](N)C(=O)O)N[N+](=O)[O-]` [NITROARGININE]: the IC50 in [3] amounted to 14 µM; in assay [5], 0.2 µM. For the same compound, the concentration for a half-maximal effect (EC50) in [7] turned out to be 3 µM. Also, in assay [9], the Emax was 138%.
With `CNC(=N)NCCC[C@H](N)C(=O)O` [TILARGININE], in assay [7], the EC50 amounted to 14 µM. In addition, in assay [5], the IC50 was determined as 3 µM. For the same compound, the Emax in assay [9] is 119%.

(Values after ChEMBL document CHEMBL1131579, “Nitroaromatic amino acids as inhibitors of neuronal nitric oxide synthase” (J Med Chem, 1998).)
